In ChEMBL document CHEMBL1255362, “Mutations in human immunodeficiency virus type 1 integrase confer resistance to the naphthyridine L-870,810 and cross-resistance to the clinical trial drug GS-9137” (Antimicrob Agents Chemother, 2008):
pEC50, pIC50: −log10 of the molar value.

Experiments:
Format in all cases: functional, organism-based
[1] = system: Human immunodeficiency virus 1; experiment: Antiviral activity against HIV 1 3B infected in MT-4 cells assessed as inhibition of virus-induced cytopathic effect by MTT assay; conditions: Human immunodeficiency virus 1, 3B, MT4
Summary of the method: (§1)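 MT-4 cells (RPMI 1640, 10% heat-inactivated FCS, 2 mM L-glutamine, 37°C, 5% CO2) infected with 100 to 300 CCID50 of virus, titrated on MT-4 cells. Fivefold serial drug dilutions were present during infection. Protection from viral CPE was read by MTT reduction to formazan, measured spectrophotometrically. IC50 is the concentration giving 50% protection.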

[2] = system: Human immunodeficiency virus 1; experiment: Antiviral activity against HIV 1 RIN HIV 1 RIN harboring integrase gene infected in MT-4 cells assessed as inhibition of virus-induced cytopathic effect by MTT assay after 40 passages selected in presence of compound; conditions: Human immunodeficiency virus 1, RIN, MT4; summary of the method: as §1
[3] = system: Human immunodeficiency virus 1; experiment: Antiviral activity against HIV 1 3B harboring integrase L34M mutant infected in MT-4 cells assessed as inhibition of virus-induced cytopathic effect by MTT assay selected after 40 passages in presence of compound; conditions: Human immunodeficiency virus 1, 3B, MT4; summary of the method: as §1
[4] = system: Human immunodeficiency virus 1; experiment: Antiviral activity against HIV 1 RIN HIV 1 RIN harboring integrase gene infected in MT-4 cells assessed as inhibition of virus-induced cytopathic effect by MTT assay after 60 passages selected in presence of compound; conditions: Human immunodeficiency virus 1, RIN, MT4; summary of the method: as §1
[5] = system: Human immunodeficiency virus 1; experiment: Antiviral activity against HIV 1 NL4.3 assessed as inhibition of virus-induced cytopathic effect by MTT assay; conditions: Human immunodeficiency virus 1, NL4.3; summary of the method: as §1
[6] = system: Human immunodeficiency virus 1; experiment: Antiviral activity against HIV 1 RIN harboring integrase gene infected in MT-4 cells assessed as inhibition of virus-induced cytopathic effect by MTT assay; conditions: Human immunodeficiency virus 1, RIN, MT4; summary of the method: as §1
[7] = system: Human immunodeficiency virus 1; experiment: Antiviral activity against HIV 1 3B harboring integrase E92Q S230N double mutant infected in MT-4 cells assessed as inhibition of virus-induced cytopathic effect by MTT assay selected after 20 passages in presence of compound; conditions: Human immunodeficiency virus 1, 3B, MT4; summary of the method: as §1
[8] = system: Human immunodeficiency virus 1; experiment: Antiviral activity against HIV 1 NL4.3 integrase E92Q mutant infected in human MT-4 cells assessed as inhibition of virus-induced cytopathic effect by MTT assay; conditions: Human immunodeficiency virus 1, NL4.3, MT4; summary of the method: as §1
[9] = system: Human immunodeficiency virus 1; experiment: Antiviral activity against HIV 1 NL4.3 integrase S230N mutant infected in human MT-4 cells assessed as inhibition of virus-induced cytopathic effect by MTT assay; conditions: Human immunodeficiency virus 1, NL4.3, MT4; summary of the method: as §1
[10] = system: Human immunodeficiency virus 1; experiment: Antiviral activity against HIV 1 3B harboring integrase E92Q, S230N and L34M triple mutant infected in MT-4 cells assessed as inhibition of virus-induced cytopathic effect by MTT assay selected after 60 passages in presence of compound; conditions: Human immunodeficiency virus 1, 3B, MT4; summary of the method: as §1
[11] = system: Human immunodeficiency virus 1; experiment: Antiviral activity against HIV 1 NL4.3 harboring integrase L74M mutant infected in human MT-4 cells assessed as inhibition of virus-induced cytopathic effect by MTT assay; conditions: Human immunodeficiency virus 1, NL4.3, MT4; summary of the method: as §1
[12] = system: Human immunodeficiency virus 1; experiment: Antiviral activity against HIV 1 RIN harboring integrase gene infected in MT-4 cells assessed as inhibition of virus-induced cytopathic effect by MTT assay after 20 passages selected in presence of compound; conditions: Human immunodeficiency virus 1, RIN, MT4
[13] = system: Human immunodeficiency virus 1; experiment: Antiviral activity against HIV 1 3B infected in MT-4 cells assessed as inhibition of virus-induced cytopathic effect by MTT assay selected after 50 passages in presence of compound; conditions: Human immunodeficiency virus 1, 3B, MT4
Summary of the method: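 Selected strains came from serial passage of HIV-1(IIIB) in MT-4 cells, started at MOI 0.01 with drug at 0.005 µM. Cultures were checked for CPE every 3 to 4 days. Supernatant from CPE-positive cultures went onto fresh cells at equal or higher drug concentration; cultures without breakthrough were subcultured at the same concentration. Susceptibility was tested by the MT-4/MTT CPE assay.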

SMILES	pEC50 [1]	pEC50 [2]	pEC50 [3]	pEC50 [4]	pEC50 [5]	pEC50 [6]	pEC50 [7]	pEC50 [8]	pEC50 [9]	pEC50 [10]	pEC50 [11]	pEC50 [12]	pIC50 [13]
COc1cc2c(cc1Cc1cccc(Cl)c1F)c(=O)c(C(=O)O)cn2[C@H](CO)C(C)C	9.00	7.74	7.30	7.23	9.15	9.15	7.48	7.92	9.05	7.11	9.22	7.82	
Cc1nnc(C(=O)NC(C)(C)c2nc(C(=O)NCc3ccc(F)cc3)c(O)c(=O)n2C)o1		7.60		7.17	8.30	8.22		7.82	8.05		8.15	8.00	
COc1cccc2c1c(C(=O)/C=C(\O)C(=O)O)cn2Cc1ccc(F)cc1	6.41	5.97	5.73	5.58	6.25	6.36	5.72	6.18	6.31	5.44	6.49	6.28	
O=C(NCc1ccc(F)cc1)c1nc(N2CCCCS2(=O)=O)c2cccnc2c1O	8.30	7.19	6.77	6.72	8.40	8.40	6.96	7.14	8.15	6.26	8.40	7.74	5.96
Cc1ccnc2c1NC(=O)c1cccnc1N2C1CC1 [NEVIRAPINE]	6.34	6.82	6.46	6.82		6.77	6.42			6.51			
c1cc(CN2CCCNCCNCCCNCC2)ccc1CN1CCCNCCNCCCNCC1 [PLERIXAFOR]	7.47	8.10	7.55	8.10		7.85	7.31			7.25		8.10	
CC(C)c1nc(CN(C)C(=O)N[C@H](C(=O)N[C@@H](Cc2ccccc2)C[C@H](O)[C@H](Cc2ccccc2)NC(=O)OCc2cncs2)C(C)C)cs1 [RITONAVIR]	7.26	7.38	7.16	7.39	6.89	7.37	7.16	7.24	7.05	7.22	7.22	7.41	
Cc1cn([C@H]2C[C@H](N=[N+]=[N-])[C@@H](CO)O2)c(=O)[nH]c1=O [ZIDOVUDINE]	7.74	7.66	8.40	7.66	8.15	7.74	7.74	8.15	8.22	8.15	8.30	7.66	
